Columns and labels:
MDA-MB-231 [1] = assay: Antiproliferative activity against human MDA-MB-231 cells at 10 uM after 72 hrs by MTT assay; format: functional; conditions: MDA-MB-231, 72 h
How it was run: (§1)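 Cells attached for 24 h, then exposed 72 h to analogue in Me2SO or Me2SO alone (final Me2SO 0.1%), with media and compound renewed after 48 h. Viable cells were measured by MTS tetrazolium reduction in three replicates. Top concentration tested per compound was 2.5, 5, 10, 20 or 100 μM.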

DU-145 [2] = assay: Antiproliferative activity against human DU145 cells at 10 uM after 72 hrs by MTT assay; format: functional; conditions: DU-145, 72 h; how it was run: as §1
KG-1 [3] = assay: Induction of apoptosis in human KG1 cells at 5.0 uM […] by acridine orange staining; format: functional
KG-1 [4] = assay: Induction of apoptosis in human KG1 cells after 48 hrs by acridine orange staining; format: functional, cell-based; conditions: KG-1, 48 h
[5] = Antiproliferative activity against human KG1 AML cells after 48 hrs by MTT assay; format: functional, cell-based; conditions: in the assay text read “by hemocytometer cell counting” for “by MTT assay”
How it was run: (§2)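 KG-1 cells in 5% FBS medium attached overnight, then treated 48 h with analogue in Me2SO or Me2SO alone (final 0.1%). Cells were harvested and counted by hemocytometer in triplicate wells. Highest concentration evaluated was 5 μM.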

[6] = molecular target: T1, Tyrosine-protein phosphatase non-receptor type 11 (Homo sapiens, UniProt Q06124); assay: Inhibition of SHP2 overexpressed in human KG1 cells; format: cell-based, KG-1
T1 sequence (Q06124 whole entry): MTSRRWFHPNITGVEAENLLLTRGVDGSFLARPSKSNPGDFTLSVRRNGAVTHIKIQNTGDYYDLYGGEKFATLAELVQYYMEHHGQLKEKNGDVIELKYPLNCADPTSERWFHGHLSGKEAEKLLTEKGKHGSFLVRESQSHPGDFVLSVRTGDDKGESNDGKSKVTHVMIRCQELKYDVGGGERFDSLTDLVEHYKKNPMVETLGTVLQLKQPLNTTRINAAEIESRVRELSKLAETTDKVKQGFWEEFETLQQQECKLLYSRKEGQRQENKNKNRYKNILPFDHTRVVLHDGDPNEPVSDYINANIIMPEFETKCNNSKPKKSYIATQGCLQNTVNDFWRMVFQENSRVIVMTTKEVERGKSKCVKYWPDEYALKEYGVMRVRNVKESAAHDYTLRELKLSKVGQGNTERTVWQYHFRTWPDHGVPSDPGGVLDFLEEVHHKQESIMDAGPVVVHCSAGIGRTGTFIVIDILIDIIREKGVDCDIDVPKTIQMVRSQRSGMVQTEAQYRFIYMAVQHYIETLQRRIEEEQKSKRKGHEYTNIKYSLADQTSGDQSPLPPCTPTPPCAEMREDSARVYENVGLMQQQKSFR
How it was run: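 Shp-2 PTP activity was measured as hydrolysis of the fluorogenic substrate 6,8-difluoro-4-methylumbelliferyl phosphate in the presence of analogue in Me2SO or Me2SO alone (final concentration 5%).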

DU-145 [7] = assay: Antiproliferative activity against human DU145 cells after 72 hrs by MTT assay; format: functional, cell-based; conditions: DU-145, 72 h; how it was run: as §1
KG-1 [8] = assay: Induction of apoptosis in human KG1 cells at 1.0 uM […] by acridine orange staining; format: functional
[9] = Antiproliferative activity against human H292 cells at 10 uM after 72 hrs by MTT assay; format: functional; conditions: NCI-H292, 72 h; how it was run: as §1
[10] = Antiproliferative activity against human KG1 AML cells at 5 uM after 48 hrs by MTT assay; format: functional; conditions: in the assay text read “by hemocytometer cell counting” for “by MTT assay”; how it was run: as §2
[11] = molecular target: T2, Nuclear receptor subfamily 0 group B member 2 (Homo sapiens) (UniProt Q15466); assay: Displacement of [5,5'-3H2]AHPN from human recombinant GST-SHP at 50 uM by liquid scintillation counting relative to 3-Cl-AHPC
T2 sequence (whole entry): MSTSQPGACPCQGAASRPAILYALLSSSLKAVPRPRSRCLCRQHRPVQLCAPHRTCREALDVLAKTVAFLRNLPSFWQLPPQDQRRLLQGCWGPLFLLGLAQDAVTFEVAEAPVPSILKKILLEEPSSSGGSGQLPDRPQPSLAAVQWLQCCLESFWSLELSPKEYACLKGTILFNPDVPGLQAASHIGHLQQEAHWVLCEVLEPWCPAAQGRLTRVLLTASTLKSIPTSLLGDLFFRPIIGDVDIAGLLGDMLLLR
How it was run: (§3)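 Recombinant GST–human SHP was bound to glutathione–Sepharose beads and incubated 2 h with 5 nM [5,5′-3H2]AHPN with or without competitor (1.0, 5.0 or 50 μM). Beads were washed twice and counted. Displacement was expressed relative to 50 μM 3-Cl-AHPC set as 100%.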

[12] = Antiproliferative activity against human H292 cells after 72 hrs by MTT assay; format: functional, cell-based; conditions: NCI-H292, 72 h; how it was run: as §1
MDA-MB-231 [13] = assay: Antiproliferative activity against human MDA-MB-231 cells after 72 hrs by MTT assay; format: functional, cell-based; conditions: MDA-MB-231, 72 h; how it was run: as §1
DU-145 [14] = assay: Antiproliferative activity against human DU145 cells at 100 uM after 72 hrs by MTT assay; format: functional; conditions: DU-145, 72 h; how it was run: as §1
[15] = Antiproliferative activity against human H292 cells at 100 uM after 72 hrs by MTT assay; format: functional; conditions: NCI-H292, 72 h; how it was run: as §1
[16] = molecular target: T3, Nuclear receptor subfamily 0 group B member 2 (Homo sapiens, UniProt Q15466); assay: Displacement of [5,5'-3H2]AHPN from human recombinant GST-SHP by liquid scintillation counting relative to 3-Cl-AHPC; how it was run: as §3
T3 sequence (Q15466 whole entry): T2 sequence (whole entry)

MDA-MB-231 [17] = assay: Antiproliferative activity against human MDA-MB-231 cells at 100 uM after 72 hrs by MTT assay; format: functional; conditions: MDA-MB-231, 72 h; how it was run: as §1
DU-145 [18] = assay: Antiproliferative activity against human DU145 cells at 5 uM after 72 hrs by MTT assay; format: functional; conditions: DU-145, 72 h; how it was run: as §1
MDA-MB-231 [19] = assay: Antiproliferative activity against human MDA-MB-231 cells at 5 uM after 72 hrs by MTT assay; format: functional; conditions: MDA-MB-231, 72 h; how it was run: as §1
[20] = Antiproliferative activity against human H292 cells at 5 uM after 72 hrs by MTT assay; format: functional; conditions: NCI-H292, 72 h; how it was run: as §1
KG-1 [21] = assay: Induction of apoptosis in human KG1 cells at 25 uM […] by acridine orange staining; format: functional

Compound | inhibition at 10 µM (MDA-MB-231 [1]) [%] | inhibition at 10 µM (DU-145 [2]) [%] | Activity (KG-1 [3]) [%] | IC50 [5] [µM] | IC50 [6] [µM] | IC50 (DU-145 [7]) [µM] | Activity (KG-1 [8]) [%] | inhibition at 10 µM [9] [%] | Activity [10] [%] | Activity [11] [%] | IC50 [12] [µM] | IC50 (MDA-MB-231 [13]) [µM] | IC50 [16] [µM] | further results
O=C(O)/C=C/c1ccc(-c2ccc(O)c(C34CC5CC(CC3C5)C4)c2)c(Cl)c1 | 51 | 59 | 16 | 0.92 | 3.91 | 7.9 | 2 | 69 | 94 | 85 | 6.8 | 9.8 | – | IC50 (KG-1 [4]): 230 µM
O=C(O)/C=C/c1ccc(-c2ccc(F)c(C34CC5CC(CC(C5)C3)C4)c2)c(Cl)c1 | – | – | 0 | > 5 | 2.11 | 16 | 0 | – | 0 | 90 | 6 | 67 | 1 | inhibition at 100 µM (DU-145 [14]): 84%; inhibition at 100 µM [15]: 95%; inhibition at 100 µM (MDA-MB-231 [17]): 83%
CC(C)(C)C#Cc1cc(-c2ccc(/C=C/C(=O)O)cc2Cl)ccc1O | 4 | 13 | 0 | > 5 | 0.45 | > 10 | 0 | 14 | 22 | – | > 10 | > 10 | – | –
O=C(O)/C=C/c1ccc(-c2ccc(F)cc2)c(Cl)c1 | 0 | 15 | 0 | > 5 | 500 | > 100 | 0 | 18 | 7 | – | 47 | > 100 | – | inhibition at 100 µM (DU-145 [14]): 23%; inhibition at 100 µM [15]: 60%; inhibition at 100 µM (MDA-MB-231 [17]): 9%
CC12CC3CC(C)(C1)CC(c1cc(-c4ccc(/C=C/C(=O)O)cc4Cl)ccc1O)(C3)C2 | – | – | 0 | > 5 | 2.27 | > 5 | 0 | – | 0 | 103 | 3.6 | > 5 | 0.5 | inhibition at 5 µM (DU-145 [18]): 23%; IC50 (KG-1 [4]): 13.5 µM; inhibition at 5 µM (MDA-MB-231 [19]): 7%; inhibition at 5 µM [20]: 66%; Activity (KG-1 [21]): 83%
CCC(CC)(CC)c1cc(-c2ccc(/C=C/C(=O)O)cc2Cl)ccc1O | – | – | 4 | > 5 | 5.37 | > 5 | 3 | – | 0 | 90 | > 5 | > 5 | 8 | inhibition at 5 µM (DU-145 [18]): 2%; inhibition at 5 µM (MDA-MB-231 [19]): 2%; inhibition at 5 µM [20]: 5%; Activity (KG-1 [21]): 14%
Cc1cccc(C)c1-c1cc(-c2ccc(/C=C/C(=O)O)cc2Cl)ccc1O | 0 | 4 | 0 | > 5 | 19.9 | > 10 | 0 | 0 | 0 | – | > 10 | > 10 | – | –
